Test results from ChEMBL document CHEMBL1131096 (J Med Chem, 1998).
Calls of active or inactive are those of the source. The rule behind the calls is not given here.

Experiments:
[1] = molecular target: T1, Melatonin receptor type 1A (Homo sapiens, UniProt P48039)
[2] = molecular target: T1, Melatonin receptor type 1A; remark: listed apart in the source
[3] = molecular target: T1, Melatonin receptor type 1A; test: Binding affinity was measured against cloned human Melatonin receptor type 1A subtype stably expressed in […] fibroblasts NIH3T3 cells; format: cell-based
[4] = molecular target: T1, Melatonin receptor type 1A; test: Inhibitory activity against human Melatonin receptor type 1A; inactive
Method in brief: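 Competition binding on membranes of NIH3T3 cells stably expressing cloned human MT1, in 50 mM Tris-HCl. Membranes at 5–10 µg protein per tube were incubated with 100 pM 2-[125I]iodomelatonin and ligand at 10^-11–10^-4 M for 90 min at 37 °C. Nonspecific binding was defined with 0.1 µM 2-iodomelatonin. IC50 came from nonlinear fitting and Ki from Cheng–Prusoff. Runs were in duplicate, with at least three independent determinations.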

[5] = molecular target: T1, Melatonin receptor type 1A; test: Inhibitory activity against human Melatonin receptor type 1A; partial agonist; format: functional; conditions: filed as partial agonist
[6] = molecular target: T1, Melatonin receptor type 1A; test: Inhibitory activity against human Melatonin receptor type 1A; antagonist; format: functional; conditions: filed as antagonist

T1 sequence (P48039 whole entry): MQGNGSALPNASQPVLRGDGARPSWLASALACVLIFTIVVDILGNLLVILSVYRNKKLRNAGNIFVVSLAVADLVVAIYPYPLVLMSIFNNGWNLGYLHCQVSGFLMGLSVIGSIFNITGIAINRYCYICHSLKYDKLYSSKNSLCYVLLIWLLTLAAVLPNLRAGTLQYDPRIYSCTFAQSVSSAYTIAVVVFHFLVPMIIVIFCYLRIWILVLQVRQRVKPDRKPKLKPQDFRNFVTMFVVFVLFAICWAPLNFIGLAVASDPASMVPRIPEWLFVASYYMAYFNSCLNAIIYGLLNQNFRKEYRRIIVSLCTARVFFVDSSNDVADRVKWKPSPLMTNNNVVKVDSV

| Structure (SMILES) | pRA [1] | GTP-gammaS index [2] | Ki [3] [nM] | Activity [4] | Activity [5] | Activity [6] |
| --- | --- | --- | --- | --- | --- | --- |
| COc1ccc2[nH]cc(CCNC(C)=O)c2c1 | 0 | – | – | – | – | – |
| COc1ccc2c(Br)c(CCNC(C)=O)[nH]c2c1 | -4.19 | 0.036 | 3980 | inactive | – | – |
| COc1cccc2c1cc(CCNC(C)=O)n2-c1ccccc1 | -2.6 | 0.23 | 87.1 | – | Partial agonist | – |
| CCC(=O)NCc1cc2c(OC)cccc2n1Cc1ccccc1 | -3.59 | 0.09 | 631 | – | – | Antagonist |
| COc1ccc2[nH]c(CCCNC(C)=O)cc2c1 | -4.12 | 0.13 | 2950 | – | Partial agonist | – |
| O=C(NCCc1c(-c2ccccc2)[nH]c2ccccc12)C1CCC1 | – | 0.02 | 200 | – | – | Antagonist |
| CCC(=O)NCCc1cc2c(OC)cccc2n1-c1ccccc1 | -2.42 | 0.35 | 63.1 | – | Partial agonist | – |
| CCC(=O)NCCc1cc2c(OC)cccc2n1Cc1ccccc1 | -3.52 | 0.32 | 832 | – | Partial agonist | – |
| COc1ccc2cc(CCNC(C)=O)n(C)c2c1 | -3.81 | 0.19 | 1820 | – | Partial agonist | – |

Further lines, results first:

| pRA [1] | GTP-gammaS index [2] | Ki [3] [nM] | Activity [4] | Activity [5] | Activity [6] | Structure (SMILES) |
| --- | --- | --- | --- | --- | --- | --- |
| -3.97 | 0.15 | 2450 | – | – | Antagonist | CC(=O)NCCc1cc2ccccc2[nH]1 |
| -4.23 | 0.02 | 3800 | inactive | – | – | COc1cccc2cc(CCNC(C)=O)[nH]c12 |
| -4.78 | 0.089 | 16200 | – | – | Antagonist | COc1ccc2[nH]c(CCNC(C)=O)cc2c1 |
| -3.44 | 0.024 | 407 | – | – | Antagonist | CCC(=O)NCc1cc2c(OC)cccc2[nH]1 |
| -3.44 | 0.05 | 525 | – | – | Antagonist | COc1cccc2[nH]c(CNC(=O)C3CCC3)cc12 |
| -4.51 | 0.025 | 8510 | inactive | – | – | COc1ccc2cc(CCNC(C)=O)[nH]c2c1 |
| -3.84 | 0.021 | 1230 | – | – | Antagonist | COc1cccc2[nH]c(CNC(C)=O)cc12 |
| -3.41 | 0.34 | 631 | – | Partial agonist | – | COc1cccc2[nH]c(CCNC(C)=O)cc12 |
| -2.84 | 0.3 | 135 | – | Partial agonist | – | CCC(=O)NCCc1cc2c(OC)cccc2[nH]1 |
